Assay results as given in ChEMBL document CHEMBL1138217, “Rapid discovery and structure-activity profiling of novel inhibitors of human immunodeficiency virus type 1 protease enabled by the copper(I)-catalyzed synthesis of 1,2,3-triazoles and their further functionalization” (J Med Chem, 2006).

Experiments:
[1] = biological target: Human immunodeficiency virus type 1 protease (Human immunodeficiency virus 1, UniProt Q72874); test: Inhibition of HIV1 protease
In short: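 HIV-1 protease (SF-2-WTQ7K-Pr construct for the isolated inhibitors) at 20 µg/mL with 50 µM fluorogenic substrate Abz-Thr-Ile-Nle/Phe-(p-NO2)Gln-Arg-NH2, in 0.1 M MES, 0.2 M NaCl, pH 5.25, 5% (v/v) glycerol. Crude mixtures were screened at 5 µM as percent inhibition.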

[2] = biological target: Human immunodeficiency virus type 1 protease (Human immunodeficiency virus 1) (UniProt Q72874); test: Inhibition of HIV1 protease at 5 uM
In short: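 Crude click-reaction DMSO mixtures (azide-alkyne, CuSO4 with copper turning, 1:1 tBuOH/H2O, 50 °C, 5 days) diluted to 5 µM in 0.1 M MES, 0.2 M NaCl, pH 5.25, 5% glycerol; HIV-1 protease 20 µg/mL plus fluorogenic substrate 50 µM added; fluorescence read directly in microplate; percent inhibition; TL-3 100 nM positive control.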

Cc1ccc(Cl)cc1N1CCN(Cc2nnn([C@@H](Cc3ccccc3)[C@H](Cc3ccccc3)NC(=O)OC3CCCC3)c2CO)CC1
Ki [1]: 8 nM

CC[C@H](O)c1c(CN2CCN(c3cc(C)ccc3C)CC2)nnn1[C@@H](Cc1ccccc1)[C@H](Cc1ccccc1)NC(=O)OC1CCCC1
Ki [1]: 27 nM

Cc1ccc(Cl)cc1N1CCN(Cc2cn([C@@H](Cc3ccccc3)[C@H](Cc3ccccc3)NC(=O)CC3CCCC3)nn2)CC1
Ki [1]: > 2500 nM
inhibition [2]: 28%

CC[C@@H](O)c1c(CN2CCN(c3cc(C)ccc3C)CC2)nnn1[C@@H](Cc1ccccc1)[C@H](Cc1ccccc1)NC(=O)OC1CCCC1
Ki [1]: 42 nM

CC(C)(C)OC(=O)N[C@@H](Cc1ccccc1)[C@H](Cc1ccccc1)N=[N+]=[N-]
Ki [1]: 31000 nM

Cc1ccc(C)c(N2CCN(Cc3nnn([C@@H](Cc4ccccc4)[C@H](Cc4ccccc4)NC(=O)OC4CCCC4)c3[Si](C)(C)C)CC2)c1
Ki [1]: > 2500 nM

Cc1ccc(Cl)cc1N1CCN(Cc2cn([C@@H](Cc3ccccc3)[C@H](Cc3ccccc3)NC(=O)O[C@@H]3CCOC3)nn2)CC1
Ki [1]: 83 nM
inhibition [2]: 71%

Cc1ccc(Cl)cc1N1CCN(Cc2cn([C@@H](Cc3ccccc3)[C@H](Cc3ccccc3)NC(=O)OC3CCCC3)nn2)CC1
Ki [1]: 23 nM
inhibition [2]: 94%

Cc1ccc(C)c(N2CCN(Cc3nnn([C@@H](Cc4ccccc4)[C@H](Cc4ccccc4)NC(=O)OC4CCCC4)c3[C@@H](C)O)CC2)c1
Ki [1]: 25 nM

CC(C)C[C@H](NC(=O)OC1CCCC1)[C@H](Cc1ccccc1)n1cc(CN2CCN(c3cccc(C(F)(F)F)c3)CC2)nn1
Ki [1]: 86 nM
inhibition [2]: 50%

Cc1ccc(C)c(N2CCN(Cc3nnn([C@@H](Cc4ccccc4)[C@H](Cc4ccccc4)NC(=O)OC4CCCC4)c3[C@H](C)O)CC2)c1
Ki [1]: 10 nM

Cc1ccc(C)c(N2CCN(Cc3cn([C@@H](Cc4ccccc4)[C@H](Cc4ccccc4)NC(=O)OC4CCCC4)nn3)CC2)c1
IC50 [1]: > 25000 nM
Ki [1]: 32 nM
inhibition [2]: 94%

Cc1ccc(Cl)cc1N1CCN(Cc2nnn([C@@H](Cc3ccccc3)[C@H](Cc3ccccc3)NC(=O)OC3CCCC3)c2[C@H](C)O)CC1
Ki [1]: 21 nM

Cc1ccccc1N1CCN(Cc2cn([C@@H](Cc3ccccc3)[C@H](Cc3ccccc3)NC(=O)OC3CCCC3)nn2)CC1
inhibition [2]: 80%

O=C(N[C@@H](Cc1ccccc1)[C@H](Cc1ccccc1)n1cc(CN2CCC(O)(c3ccccc3)CC2)nn1)OC1CCCC1
inhibition [2]: 20%

Cc1ccc(C)c(N2CCN(Cc3nnn([C@@H](Cc4ccccc4)[C@H](Cc4ccccc4)NC(=O)OC4CCCC4)c3CO)CC2)c1
Ki [1]: 14 nM

Cc1ccc(Cl)cc1N1CCN(Cc2cn([C@@H](Cc3ccccc3)[C@H](Cc3ccccc3)NC(=O)Nc3ccc(F)cc3)nn2)CC1
inhibition [2]: 30%

Cc1ccc(Cl)cc1N1CCN(Cc2nnn([C@@H](Cc3ccccc3)[C@H](Cc3ccccc3)NC(=O)OC3CCCC3)c2[C@@H](C)O)CC1
Ki [1]: 28 nM

Cc1ccc(Cl)cc1N1CCN(Cc2cn([C@@H](Cc3ccccc3)[C@H](Cc3ccccc3)NC(=O)C3CCCCC3)nn2)CC1
inhibition [2]: 17%

O=C(N[C@@H](Cc1ccccc1)[C@H](Cc1ccccc1)n1cc(CN2CCC(O)(c3ccc(Cl)c(C(F)(F)F)c3)CC2)nn1)OC1CCCC1
inhibition [2]: 48%

Cc1ccc(Cl)cc1N1CCN(Cc2cn([C@@H](Cc3ccccc3)[C@H](Cc3ccccc3)NC(=O)NC3CCCCC3)nn2)CC1
inhibition [2]: 15%

CCN1CCN(Cc2cn([C@@H](Cc3ccccc3)[C@H](Cc3ccccc3)NC(=O)OC3CCCC3)nn2)CC1
inhibition [2]: 26%

Cc1ccc(Cl)cc1N1CCN(Cc2cn([C@@H](Cc3ccccc3)[C@H](Cc3ccccc3)NC(=O)OCC(C)C)nn2)CC1
inhibition [2]: 73%

O=C(N[C@@H](Cc1ccccc1)[C@H](Cc1ccccc1)n1cc(CN2CCN(c3cccc(C(F)(F)F)c3)CC2)nn1)OC1CCCC1 (stereo in doubt; (S,S)-7d)
Ki [1]: 98 nM
